Calls of active or inactive are those of the source. The calls are words filed in the database; no cut-off is given here.
Experiments:
Assay type in all cases: functional, cell-based
CHO [1] = test: Dose required to inhibit cell growth was determined against CHO cell line; conditions: Cricetulus griseus
Method in brief: (§1)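 Alamar Blue growth assay. (1–5) × 10^3 cells per well preincubated 24 h, then exposed to increasing drug concentrations for 72 h at 37 °C. Medium replaced with PBS containing 20% Alamar Blue, fluorescence read at 485/590 nm. IC50 is the dose inhibiting growth by 50%.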

HT-29 = test: Dose required to inhibit cell growth was determined against HT-29 cell line of human adenocarcinoma; method in brief: as §1
K562 = test: Dose required to inhibit cell growth was determined against K562 cell line of chronic myelogenous leukemia; conditions: Homo sapiens; method in brief: as §1
L1210 = test: Dose required to inhibit cell growth was determined against L1210 cell line of murine lymphocytotic leukemia; conditions: Mus musculus; method in brief: as §1
MDA-MB-231 [2] = test: Dose required to inhibit cell growth was determined against MDA-MB-231 cell line of human non-hormone dependent breast carcinoma; method in brief: as §1
MDA-MB-231 [3] = test: Dose required to inhibit cell growth was determined against MDA-MB-231 cell line of human non-hormone dependent breast carcinoma; NA= Not active represents IC50 >400 uM
Method in brief: (§2)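 Alamar Blue growth-inhibition assay. Cells ((1–5) × 10³ per well) were preincubated for 24 h, then exposed to increasing drug concentrations for 72 h at 37 °C. Alamar Blue (20%) was added and fluorescence read at ex 485 / em 590 nm. IC50 is the dose inhibiting growth by 50%. Means of ≥3 independent determinations.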

LoVo [4] = test: Dose required to inhibit cell growth was determined against LoVo cell line of human adenocarcinoma; NA= Not active represents IC50 >400 uM; method in brief: as §2
P388 [5] = test: Dose required to inhibit cell growth was determined against P388D1 cell line of murine lymphocytotic leukemia; NA= Not active represents IC50 >400 uM; conditions: Mus musculus; method in brief: as §2
CHO [6] = test: Dose required to inhibit cell growth was determined against CHO cell line; Not active represents IC50 >400 uM; conditions: Cricetulus griseus; method in brief: as §2
MDA-MB-231 [7] = test: Dose required to inhibit cell growth was determined against MDA-MB-231 cell line of human non-hormone dependent breast carcinoma; Not active represents IC50 >400 uM; method in brief: as §2
LoVo [8] = test: Dose to inhibit cell growth determined against LoVo cell line of human adenocarcinoma; method in brief: as §1
P388 [9] = test: Dose required to inhibit cell growth was determined against P388D1 cell line of murine lymphocytotic leukemia; conditions: Mus musculus; method in brief: as §1

Row | Compound | IC50 (CHO [1]) | IC50 (HT-29) | IC50 (K562) | IC50 (L1210) | IC50 (MDA-MB-231 [2]) | NA (MDA-MB-231 [3]) | NA (LoVo [4]) | NA (P388 [5]) | NA (CHO [6]) | NA (MDA-MB-231 [7]) | IC50 (LoVo [8]) | IC50 (P388 [9])
1 | CCCNC(=O)Nc1ccc(C(C)(C)C)cc1 | 132 µM | 35 µM | 30 µM | 5.4 µM | 131 µM |  |  |  |  |  |  | 
2 | O=c1[nH]c2ccccc2c(=O)n1CCCl |  |  |  |  |  | inactive | inactive | inactive |  |  |  | 
3 | CCNC(=O)Nc1ccc(C(C)CC)cc1 (stereo not given) |  | 132 µM | 101 µM | 43 µM |  |  |  |  | inactive | inactive |  | 
4 | CCCc1ccc(NC(=O)NCCCl)cc1 | 19 µM | 23 µM | 8.2 µM | 9 µM | 18 µM |  |  |  |  |  | 10 µM | 11 µM
5 | Cc1ccc(NC(=O)NCCCl)cc1 | 26 µM | 23 µM | 16 µM | 16 µM | 25 µM |  |  |  |  |  | 20 µM | 30 µM
6 | CCCCCCCCc1ccc(NC(=O)NCCCl)cc1 |  |  |  |  | 33 µM |  |  |  |  |  | 29 µM | 32 µM
7 | Cc1cccc(NC(=O)NCCCl)c1 |  |  |  |  | 60 µM |  |  |  |  |  | 60 µM | 75 µM
8 | CCCCCCCCCCCCc1ccc(NC(=O)NCCCl)cc1 |  |  |  |  |  | inactive | inactive | inactive |  |  |  | 
9 | Cc1cccc(C)c1NC(=O)NCCCl |  |  |  |  |  | inactive | inactive | inactive |  |  |  | 
10 | O=C(NCCCl)Nc1cccc(I)c1 | 35 µM | 24 µM | 17 µM | 27 µM | 27 µM |  |  |  |  |  | 36 µM | 34 µM
11 | CCCNC(=O)Nc1ccc(C(C)C)cc1 | 133 µM | 76 µM | 52 µM | 14 µM |  |  |  |  |  | inactive |  | 
12 | O=C(NCCCl)Nc1ccc(Br)cc1 | 10 µM | 9 µM | 4.6 µM | 8.1 µM | 10 µM |  |  |  |  |  | 11 µM | 10 µM
13 | Cc1cccc(NC(=O)NCCCl)c1C |  |  |  |  |  | inactive | inactive | inactive |  |  |  | 
14 | Cc1ccc(NC(=O)NCCCl)cc1C | 8.7 µM | 5.4 µM | 3.5 µM | 3.8 µM | 7.2 µM |  |  |  |  |  | 3.5 µM | 4.2 µM
15 | O=C(NCCCl)Nc1ccc(C2CCCCC2)cc1 | 23 µM | 38 µM | 18 µM | 16 µM | 44 µM |  |  |  |  |  | 22 µM | 22 µM
16 | CCCCc1ccc(NC(=O)NCCCl)cc1 | 18 µM | 22 µM | 10 µM | 12 µM | 19 µM |  |  |  |  |  | 10 µM | 10 µM
17 | CCCCCCCCCCc1ccc(NC(=O)NCCCl)cc1 |  |  |  |  |  | inactive | inactive | inactive |  |  |  | 

Reference: ChEMBL document CHEMBL1134792, “Antimitotic antitumor agents: synthesis, structure-activity relationships, and biological characterization of N-aryl-N'-(2-chloroethyl)ureas as new selective alkylating agents” (J Med Chem, 2001)
